Only some compounds are listed: those with a hit (about 2.7% of all), similar ones and a draw of the others.
TCR CD3 inh: blocks the human TCR-CD3 interaction | actives 0.37% (n = 360,000) | inhibition, % at 9.4 µM | TAMRA-labeled TCR probe fluorescence, biochemical | AID 651800; in the data active = inhibition above about 19%;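 also: recombinant mutant TCR 2C K166C tagged with TAMRA read by polarization; 0% = receptor in buffer alone and 100% = receptor with positive control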
SIAE inh: blocks human sialic acid acetylesterase; inhibition, % at 9.66 µM; SIAE FP-Rh probe binding, fluorescence polarization; AID 1053197; Q9HAT2; actives 0.69% (n = 370,000);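 active = inhibition above a cutoff: mean of compounds within the control limits plus 3 SD of those, cut at about 17% in these data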;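 also: 0% = plate median of compound wells and 100% = probe without SIAE protein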
HTRA1 inhibitor: blocks human HTRA1 serine peptidase. inhibition, % at 5.96 µM. actives 0.5% (n = 340,000). recombinant HTRA1, FP-rhodamine activity-based probe, fluorescence polarization. AID 504803. Q92743; in the data active = inhibition above about 36%;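 also: 0% = enzyme with DMSO and 100% = wells lacking enzyme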
mABHD4 FP: inhibitors of mouse ABHD4 | Q8VD66 | purified mABHD4, FP-Rh probe fluorescence polarization | inhibition, % at 8.92 µM | actives 0.54% (n = 370,000);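 active = inhibition exceeding the mean over every tested compound plus 3 SD, cut at about 30% in these data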;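 also: 0% = plate median of compound wells and 100% = S159A mutant with DMSO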
Target sequence (Q8VD66 whole entry, looked up): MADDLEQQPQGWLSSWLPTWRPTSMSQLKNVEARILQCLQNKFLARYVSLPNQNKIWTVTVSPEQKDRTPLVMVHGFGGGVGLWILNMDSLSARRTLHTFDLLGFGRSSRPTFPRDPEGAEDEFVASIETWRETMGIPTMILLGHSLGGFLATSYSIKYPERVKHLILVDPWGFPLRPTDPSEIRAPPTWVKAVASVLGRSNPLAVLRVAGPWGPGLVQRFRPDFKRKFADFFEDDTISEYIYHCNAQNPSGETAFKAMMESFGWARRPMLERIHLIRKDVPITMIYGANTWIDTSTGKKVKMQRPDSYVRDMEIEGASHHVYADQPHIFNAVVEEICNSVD
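Assay system: wild-type mouse ABHD4 protein; compound: single nominal dose of 8.92 µM, 0.89% DMSO final; schedule: 45 min + 60 min at 25 °C; measured by: FP readout, ex 525 nm / em 598 nm; evaluation: % inhibition of FP-Rh probe binding versus controls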
PRMT1 inh: inhibitors of human PRMT1; inhibition, % at 2.79 µM; AID 652257; actives 1.3% (n = 370,000); recombinant PRMT1, activity-based probe fluorescence polarization;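 active = inhibition above about 21% made by adding two undisclosed values, limit read from the data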
PRMT1 inh conf: PRMT1 (human) inhibition, FP confirmation; AID 687036; actives 42% (n = 3,300); shares compounds with PRMT1 inh; inhibition, % at 2.79 µM; recombinant His-PRMT1, activity-based probe fluorescence polarization;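 active = mean inhibition across replicates above the hit cutoff derived for the earlier primary screen, cut at about 22% in these data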
Numbers without * were called inactive.

Screening Fc1ccc(CSc2nnc3ccccn23)c(Cl)c1 returned TCR CD3 inh -1, SIAE inh 3, HTRA1 inhibitor -1, mABHD4 FP 6, PRMT1 inh 46* and PRMT1 inh conf -2.
CCOC(=O)c1ccc(NC(=O)CC2Sc3ncnn3C2=O)cc1 (stereo not given) was read as TCR CD3 inh 5, SIAE inh 2, HTRA1 inhibitor -6, mABHD4 FP 1, PRMT1 inh 55* and PRMT1 inh conf 69*.
O=c1c2cn[nH]c2[nH]c(=S)n1-c1ccccc1 was read as TCR CD3 inh -6, SIAE inh 3, HTRA1 inhibitor 6, mABHD4 FP 12 and PRMT1 inh 8.
`Cc1cc(Br)cn2c(Cc3cccc(F)c3)c(-c3cccc(Cl)c3)nc12` gave TCR CD3 inh 2, SIAE inh -9, mABHD4 FP -12 and PRMT1 inh -2.
`COc1ccc(NC(=O)C2C3C=CC(O3)C2C(=O)O)cc1` (stereo not given) gave TCR CD3 inh -8, SIAE inh 13, HTRA1 inhibitor 8, mABHD4 FP 5, PRMT1 inh 36* and PRMT1 inh conf 8.
c1ccc2c(c1)[nH]c1nc(SCCN3CCOCC3)nnc12 was read as TCR CD3 inh 1, SIAE inh 8, HTRA1 inhibitor 4, mABHD4 FP 0, PRMT1 inh 30* and PRMT1 inh conf 3.
Cc1c(O)nc(SC2CC(=O)N(c3ccccc3)C2=O)[nH]c1=O (stereo not given) was read as TCR CD3 inh 5, SIAE inh -7, HTRA1 inhibitor 9, mABHD4 FP 0 and PRMT1 inh 2.
CC(C)OCCCNC(=O)C(Cc1ccccc1)NS(=O)(=O)c1ccc2c(c1)CCC(=O)N2 (stereo not given) was read as TCR CD3 inh -9, SIAE inh 7, HTRA1 inhibitor 7, mABHD4 FP 6 and PRMT1 inh 1.
`COc1ccc(S[C@]2(C(=O)N3CCCC3)CC(=O)N(S(=O)(=O)c3ccc(F)cc3)[C@@H]2c2ccc(OC)cc2)cc1` gave SIAE inh -5, mABHD4 FP -1 and PRMT1 inh 20.
COC(=O)[C@H]1[C@@H](O)[C@@]2(O)c3c(OC)cc(OC)cc3O[C@@]2(c2ccc(OC)cc2)[C@@H]1c1ccc(F)cc1 was read as TCR CD3 inh 2, SIAE inh 4, mABHD4 FP -5 and PRMT1 inh -3.
`O=C1C=CC(=O)N1c1ccc2c(c1)Cc1cc(F)ccc1-2` gave TCR CD3 inh -1, SIAE inh -29, HTRA1 inhibitor -5, mABHD4 FP 2, PRMT1 inh 87* and PRMT1 inh conf 83*.
`C=C1CC[C@@H]2[C@](C)(CCC[C@@]2(C)/C=C/[C@@H](O)C(C)(C)O)[C@H]1CC(=O)NCCS(=O)(=O)O` gave TCR CD3 inh 2, SIAE inh 2, HTRA1 inhibitor -2, mABHD4 FP -2 and PRMT1 inh 0.
`CC(=O)Nc1ccc(-c2csc(NNC(=O)c3ccccc3)n2)cc1` gave TCR CD3 inh -13, SIAE inh 9, HTRA1 inhibitor 0, mABHD4 FP -20, PRMT1 inh 26* and PRMT1 inh conf 0.
CSc1ccc(/C=N/NC(=O)CNc2ccc3ccccc3c2)cc1 was read as TCR CD3 inh 2, SIAE inh 15, HTRA1 inhibitor 9, mABHD4 FP -5, PRMT1 inh 29* and PRMT1 inh conf 11.
For Cc1cc(Br)cn2c(Cc3cccc(F)c3)c(-c3ccco3)nc12 the results were TCR CD3 inh 11, SIAE inh -6, mABHD4 FP 7, PRMT1 inh 35* and PRMT1 inh conf 30*.
COc1ccc(Cn2ccc3ccc(-c4ccc5ccn(Cc6ccc(C#N)cc6)c5c4)cc32)cc1 was read as SIAE inh -2, mABHD4 FP -1 and PRMT1 inh -4.
CC1CN(CCc2ccccc2)c2nc3c(c(=O)n(CC(N)=O)c(=O)n3C)n2C1 (stereo not given) was read as TCR CD3 inh 0, SIAE inh 1, HTRA1 inhibitor 2, mABHD4 FP 6 and PRMT1 inh 3.
For C=CS(=O)(=O)c1c2cc(OC)ccc2nc2ccc(OC)cc12 the results were TCR CD3 inh 3, SIAE inh 5, HTRA1 inhibitor 6, mABHD4 FP 11 and PRMT1 inh 10.
`O=C(NC(c1ccccc1)c1cc(Cl)c2cccnc2c1O)c1cccnc1` (stereo not given) gave TCR CD3 inh -7, SIAE inh -2, mABHD4 FP 6 and PRMT1 inh -2.
`COC(=O)c1sc(-c2ccccc2)cc1NC(=O)C1CC1` gave TCR CD3 inh 9, SIAE inh 0, HTRA1 inhibitor -24, mABHD4 FP -10 and PRMT1 inh 0.
Screening Cc1nnc(Sc2cc(NCCCO)c([N+](=O)[O-])c3nonc23)s1 returned TCR CD3 inh 1, SIAE inh 6, HTRA1 inhibitor 3, mABHD4 FP 18, PRMT1 inh 91* and PRMT1 inh conf 84*.
Screening CCOC(=O)c1sc(NNC(=O)c2ccc(F)cc2)nc1C returned TCR CD3 inh -12, SIAE inh -5, HTRA1 inhibitor 12, mABHD4 FP 3, PRMT1 inh 42* and PRMT1 inh conf 2.
`O=C(CCNC(=O)c1ccco1)Nc1ccccc1OC(F)F` gave TCR CD3 inh 2, SIAE inh 5, HTRA1 inhibitor 8, mABHD4 FP 1 and PRMT1 inh 3.
`Cc1ccc(-c2cc(-c3ccccc3)c(C#N)c(N)n2)o1` gave TCR CD3 inh -2, SIAE inh 6, HTRA1 inhibitor 29, mABHD4 FP 19, PRMT1 inh 30* and PRMT1 inh conf 66*.
Screening COc1ccc(Cl)cc1Cn1c(C)c(C(=O)NCc2cccc([N+](=O)[O-])c2)sc1=O returned TCR CD3 inh -2, SIAE inh -16, mABHD4 FP -29 and PRMT1 inh 6.
`CCOC(=O)NC(=O)C(/C=N/c1sccc1C(=O)OC)=C(\C)O` gave TCR CD3 inh 6, SIAE inh -1, mABHD4 FP 16, PRMT1 inh 45* and PRMT1 inh conf 0.
Screening CC1(C)Oc2c(ccc(O)c2CN2CCOCC2)C2=C1CCCC2 returned TCR CD3 inh -2, SIAE inh -3, HTRA1 inhibitor 5, mABHD4 FP 2 and PRMT1 inh -3.
O=C(NC(NC(=O)c1ccccc1)c1cccc([N+](=O)[O-])c1)c1ccccc1 was read as TCR CD3 inh -8, SIAE inh -2, HTRA1 inhibitor 1, mABHD4 FP -1 and PRMT1 inh 1.
`N#C/C(=C\c1ccc(OCc2ccc(C(=O)O)cc2)cc1)C(=O)NCc1ccccc1` gave TCR CD3 inh 4, SIAE inh 5, HTRA1 inhibitor -14, mABHD4 FP -13 and PRMT1 inh 1.
For O=C(O)c1ccccc1SC1CC(=O)N(c2cccc3ccccc23)C1=O (stereo not given) the results were TCR CD3 inh 7, SIAE inh -8, HTRA1 inhibitor -2, mABHD4 FP -2, PRMT1 inh 84* and PRMT1 inh conf 51*.

Screening data: PubChem BioAssay, The Scripps Research Institute Molecular Screening Center
